Laboratory results: ChEMBL document CHEMBL2321652, “Design and synthesis of HIV-1 protease inhibitors for a long-acting injectable drug application” (Bioorg Med Chem Lett, 2013)

What was measured:
[1] = Drug metabolism in human liver microsomes at 1 uM after 15 mins; format: ADME, Microsome; details: read-out: Drug metabolism
Summary of the method: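 Human liver microsome incubation at 37 °C for 15 min with compound at 1 µM; turnover expressed as percent of compound metabolized.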

[2] = Plasma clearance in rat at 2 mg/kg, iv; format: ADME, organism-based; design: dose 2 mg/kg, route intravenous
Summary of the method: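 Single intravenous dose of 2 mg/kg in rats. The formulation is typically 1 mg/mL in PEG400/ethanol/saline (70/20/10). Clearance values are averages from two or three animals. High is >3 L/h/kg (>70% liver blood flow) and low is <1.3 L/h/kg (<30%).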

[3] = Cytotoxicity against human MT4 cells; format: cell-based
[4] = test system: Human immunodeficiency virus 1; experiment: Antiviral activity against wild type Human immunodeficiency virus 1 3B infected in human MT4 cells assessed as inhibition of viral replication; format: functional, organism-based
Summary of the method: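 EC50 values are averages of at least two independent experiments (typically three to four), each run in quadruplicate. For the serum-shifted line, the same antiviral assay includes 50% human serum, used as a functional measure of plasma protein binding.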

[5] = test system: Human immunodeficiency virus 1; experiment: Antiviral activity against wild type Human immunodeficiency virus 1 3B infected in human MT4 cells assessed as inhibition of viral replication in presence of 50% human serum
[6] = test system: Human immunodeficiency virus 1; experiment: Selectivity ratio of EC50 for Human immunodeficiency virus 1 3B clinical isolate harboring L10I/K20R/M36I/G48V/ I62V/A71V/V82A/I93L protease mutant to EC50 for wild type Human immunodeficiency virus 1 3B; format: functional
[7] = test system: Human immunodeficiency virus 1; experiment: Selectivity ratio of EC50 for Human immunodeficiency virus 1 3B clinical isolate harboring L10I/I13V/M46I/I50V/L63P/L76V protease mutant to EC50 for wild type Human immunodeficiency virus 1 3B; format: functional
[8] = test system: Human immunodeficiency virus 1; experiment: Selectivity ratio of EC50 for Human immunodeficiency virus 1 3B clinical isolate harboring L10I/M46I/I64V/I84V/L90M/I93L protease mutant to EC50 for wild type Human immunodeficiency virus 1 3B; format: functional
[9] = test system: Human immunodeficiency virus 1; experiment: Antiviral activity against Human immunodeficiency virus 1 3B clinical isolate harboring L10I/M46I/I64V/I84V/L90M/I93L protease mutant infected in human MT4 cells assessed as inhibition of viral replication; format: functional, organism-based
Summary of the method: (§1)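 Inhibition of replication in MT4 cells infected with protease-mutant HIV-1 clinical isolates, reported as EC50. Each assay run in quadruplicate. Values are averages of at least two independent experiments, typically three to four. Cytotoxicity (CC50) was measured in parallel in MT4 cells.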

[10] = Aqueous solubility of the compound in crystalline polymorphic form; format: physicochemical
[11] = Bioavailability in rat at 50 mg/mL formulated with 25 mg/mL of poloxamer 338 and sucrose in water administered intramuscularly measured after 1 month; format: ADME, organism-based; details: in vivo, im
Summary of the method: (§2)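 Nanosuspension depot given by a single intramuscular injection in rats. Blood is sampled at regular intervals over two months. Absolute bioavailability is assessed after 1 month of sampling as ((AUC_IM × dose_IV)/(AUC_IV × dose_IM)) × 100, relative to intravenous dosing.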

[12] = Bioavailability in rat at 50 mg/mL formulated with Vit-E TPGS, DSPG and sucrose in water administered intramuscularly measured after 1 month; format: ADME, organism-based; details: in vivo, im; summary of the method: as §2
[13] = Bioavailability in rat at 100 mg/mL formulated with polysorbate 20 and NaCl in water administered intramuscularly measured after 1 month; format: ADME, organism-based; details: in vivo, im; summary of the method: as §2
[14] = test system: Human immunodeficiency virus 1; experiment: Antiviral activity against Human immunodeficiency virus 1 3B clinical isolate harboring L10I/K20R/M36I/G48V/ I62V/A71V/V82A/I93L protease mutant infected in human MT4 cells assessed as inhibition of viral replication; format: functional, organism-based
Summary of the method: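 Each assay run in quadruplicate. Values are averages of at least two independent experiments, typically three to four. Cytotoxicity (CC50) was measured in parallel in MT4 cells.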

[15] = test system: Human immunodeficiency virus 1; experiment: Antiviral activity against Human immunodeficiency virus 1 3B clinical isolate harboring L10I/I13V/M46I/I50V/L63P/L76V protease mutant infected in human MT4 cells assessed as inhibition of viral replication; format: functional, organism-based; summary of the method: as §1

metabolised at 0.25 h, 1 µM [1]	clearance [2]	EC50 [4]	EC50 [5]	Compound	CC50 [3]	Ratio EC50 [6]	Ratio EC50 [7]	Ratio EC50 [8]	EC50 [9]	solubility [10]	bioavailability at 1 month [11]	bioavailability at 1 month [12]	bioavailability at 1 month [13]	EC50 [14]	EC50 [15]
99%	78.3 mL/min/kg	1.1 nM	3.3 nM	COC(=O)N[C@H](C(=O)N[C@@H](Cc1ccc(-c2ccc(OC)nc2)cc1)[C@@H](O)C[C@@H](Cc1ccccc1F)C(=O)N[C@H]1[C@H](C)CC[C@H]1O)C(C)(C)C	> 10000 nM	–	–	–	–	–	–	–	–	–	–
98%	88.3 mL/min/kg	2.8 nM	6.9 nM	COC(=O)N[C@H](C(=O)N[C@@H](Cc1ccc(-c2ccc(OC)nc2)cc1)[C@@H](O)C[C@@H](Cc1ccccc1F)C(=O)N[C@H]1c2cccc(F)c2OC[C@H]1O)C(C)(C)C	> 10000 nM	–	–	–	–	–	–	–	–	–	–
99%	86.7 mL/min/kg	1.8 nM	5.9 nM	COC(=O)N[C@H](C(=O)N[C@@H](Cc1ccc(-c2ccc(OC)nc2)cc1)[C@@H](O)C[C@@H](Cc1ccccc1F)C(=O)N[C@H]1CCCC[C@H]1O)C(C)(C)C	> 10000 nM	–	–	–	–	–	–	–	–	–	–
47%	65 mL/min/kg	2.4 nM	5.3 nM	COC(=O)N[C@H](C(=O)N[C@@H](Cc1ccc(-c2ccc(OC)nc2)cc1)[C@@H](O)C[C@@H](Cc1ccccc1F)C(=O)N[C@H]1c2cccc(Cl)c2OC[C@H]1O)C(C)(C)C	> 10000 nM	–	–	–	–	–	–	–	–	–	–
94%	90 mL/min/kg	0.9 nM	3.2 nM	COC(=O)N[C@H](C(=O)N[C@@H](Cc1ccc(-c2ccc(OC)nc2)cc1)[C@@H](O)C[C@@H](Cc1cccc(OC(F)(F)F)c1)C(=O)N[C@H]1[C@H](C)CCC[C@H]1O)C(C)(C)C	> 10000 nM	–	–	–	–	–	–	–	–	–	–
48%	35 mL/min/kg	1.2 nM	5.8 nM	COC(=O)N[C@H](C(=O)N[C@@H](Cc1ccc(-c2ccc(OC)nc2)cc1)[C@@H](O)C[C@@H](Cc1ccccc1F)C(=O)N[C@H]1c2cc(F)ccc2OC[C@H]1O)C(C)(C)C	> 10000 nM	–	–	–	–	–	–	–	–	–	–
23%	7.83 mL/min/kg	2.7 nM	14 nM	COC(=O)N[C@H](C(=O)N[C@@H](Cc1ccc(-c2ccc(OC)nc2)cc1)[C@@H](O)C[C@@H](Cc1ccccc1F)C(=O)N[C@H]1c2cc(Cl)ccc2OC[C@H]1O)C(C)(C)C	> 10000 nM	–	–	–	–	–	–	–	–	–	–
99%	93.3 mL/min/kg	1.1 nM	4.9 nM	COC(=O)N[C@H](C(=O)N[C@@H](Cc1ccc(-c2ccc(N(C)C)nc2)cc1)[C@@H](O)C[C@@H](Cc1ccccc1F)C(=O)N[C@H]1[C@H](C)CCC[C@H]1O)C(C)(C)C	> 10000 nM	–	–	–	–	–	–	–	–	–	–
8%	31.7 mL/min/kg	2.6 nM	8.4 nM	COC(=O)N[C@H](C(=O)N[C@@H](Cc1ccc(-c2ccc(OC)nc2)cc1)[C@@H](O)C[C@@H](Cc1ccccc1F)C(=O)N[C@H]1c2cc(F)cc(Cl)c2OC[C@H]1O)C(C)(C)C	> 10000 nM	–	–	–	–	–	–	–	–	–	–
72%	96.7 mL/min/kg	2.5 nM	6.6 nM	COC(=O)N[C@H](C(=O)N[C@@H](Cc1ccc(-c2ccc(OC)nc2)cc1)[C@@H](O)C[C@@H](Cc1ccccc1F)C(=O)N[C@H]1c2ccccc2OC[C@H]1O)C(C)(C)C	> 10000 nM	–	–	–	–	–	–	–	–	–	–
48%	83.3 mL/min/kg	2.8 nM	9.8 nM	COC(=O)N[C@H](C(=O)N[C@@H](Cc1ccc(-c2ccc(OC)nc2)cc1)[C@@H](O)C[C@@H](Cc1ccccc1F)C(=O)N[C@H]1c2cc(C)cc(F)c2OC[C@H]1O)C(C)(C)C	> 10000 nM	–	–	–	–	–	–	–	–	–	–
99%	70 mL/min/kg	1.1 nM	7.1 nM	COC(=O)N[C@H](C(=O)N[C@@H](Cc1ccc(-c2ccc(OC)nc2)cc1)[C@@H](O)C[C@@H](Cc1ccccc1Cl)C(=O)N[C@H]1[C@H](C)CCC[C@H]1O)C(C)(C)C	> 10000 nM	–	–	–	–	–	–	–	–	–	–
–	–	13 nM	–	Cc1cccc(C)c1OCC(=O)N[C@@H](Cc1ccccc1)[C@@H](O)C[C@H](Cc1ccccc1)NC(=O)[C@H](C(C)C)N1CCCNC1=O [LOPINAVIR]	> 10000 nM	–	–	–	–	–	–	–	–	–	–
23%	–	4.1 nM	16 nM	COC(=O)N[C@H](C(=O)N[C@@H](Cc1ccc(-c2ccc(OC)nc2)cc1)[C@@H](O)C[C@@H](Cc1ccccc1F)C(=O)N[C@H]1c2cc(Cl)cc(F)c2OC[C@H]1O)C(C)(C)C	> 10000 nM	–	–	–	–	–	–	–	–	–	–
0%	–	4.2 nM	24 nM	COC(=O)N[C@H](C(=O)N[C@@H](Cc1ccc(-c2ccc(OC)nc2)cc1)[C@@H](O)C[C@@H](Cc1cccc(OC(F)(F)F)c1)C(=O)N[C@H]1c2cc(Cl)ccc2OC[C@H]1O)C(C)(C)C	> 10000 nM	–	–	–	–	–	–	–	–	–	–
63%	46.7 mL/min/kg	0.9 nM	7.7 nM	COC(=O)N[C@H](C(=O)N[C@@H](Cc1ccc(-c2ccc(OC)nc2)cc1)[C@@H](O)C[C@@H](Cc1ccccc1F)C(=O)N[C@H]1c2cc(C)ccc2OC[C@H]1O)C(C)(C)C	> 10000 nM	–	–	–	–	–	–	–	–	–	–
5%	23.3 mL/min/kg	3.9 nM	13 nM	COC(=O)N[C@H](C(=O)N[C@@H](Cc1ccc(-c2ccc(OC)nc2)cc1)[C@@H](O)C[C@@H](Cc1ccccc1Cl)C(=O)N[C@H]1c2cc(Cl)ccc2OC[C@H]1O)C(C)(C)C	> 10000 nM	–	–	–	–	–	–	–	–	–	–

Compound	metabolised at 0.25 h, 1 µM [1]	clearance [2]	EC50 [4]	EC50 [5]	CC50 [3]	Ratio EC50 [6]	Ratio EC50 [7]	Ratio EC50 [8]	EC50 [9]	solubility [10]	bioavailability at 1 month [11]	bioavailability at 1 month [12]	bioavailability at 1 month [13]	EC50 [14]	EC50 [15]
COC(=O)N[C@H](C(=O)N[C@@H](Cc1ccccc1)[C@@H](O)CN(Cc1ccc(-c2ccccn2)cc1)NC(=O)[C@@H](NC(=O)OC)C(C)(C)C)C(C)(C)C [ATAZANAVIR]	–	–	6.8 nM	13 nM	> 10000 nM	9	<1	8	57 nM	–	–	–	–	–	–
COC(=O)N[C@H](C(=O)N[C@@H](Cc1ccc(-c2ccc(N(C)C)nc2)cc1)[C@@H](O)C[C@@H](Cc1ccccc1F)C(=O)N[C@H]1c2cc(F)cc(Cl)c2OC[C@H]1O)C(C)(C)C	22%	13.3 mL/min/kg	1.7 nM	6 nM	> 10000 nM	<1	<1	<1	1.3 nM	< 100 µg/mL	5%	12%	3%	0.8 nM	0.9 nM
COC(=O)N[C@H](C(=O)N[C@@H](Cc1ccccc1)[C@@H](O)C[C@@H](Cc1ccccc1)C(=O)N[C@H]1c2ccccc2OC[C@H]1O)C(C)(C)C	99%	66.7 mL/min/kg	10 nM	19 nM	> 10000 nM	<1	<1	2	19 nM	–	–	–	–	7 nM	6 nM
COC(=O)N[C@H](C(=O)N[C@@H](Cc1ccc(-c2ccc(OC)nc2)cc1)[C@@H](O)C[C@@H](Cc1ccccc1F)C(=O)N[C@H]1c2cc(F)cc(C)c2OC[C@H]1O)C(C)(C)C	17%	26.7 mL/min/kg	1.8 nM	6.8 nM	> 10000 nM	<1	2	3	5.4 nM	–	–	–	–	1.5 nM	3.3 nM
CC(C)CN(C[C@@H](O)[C@H](Cc1ccccc1)NC(=O)O[C@H]1CO[C@H]2OCC[C@H]21)S(=O)(=O)c1ccc(N)cc1	–	–	–	17 nM	> 10000 nM	<1	8	2	12 nM	–	–	–	–	2.4 nM	–
